Tests used:
[1] = organism: Rattus norvegicus; assay: Dilator activity expressed as potency for relaxation of Aortic rings precontracted with 25 mM K; type: functional
Outline: (§1)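 Isolated rat aortic rings at 5 mN resting force in supplemented Krebs solution, 32.5 °C, equilibrated 2 h with two test contractures; cumulative concentration-effect curves, effects as % of basal force (100% relaxation) vs maximum force (0%). pEC50 by linear extrapolation at half-maximal effect; Emax as % of basal tension; mean ± SEM, n = 4–6; paired time controls.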

[2] = organism: Rattus norvegicus; assay: Difference between the pEC50 values in rat aorta and trachea as an indicator of selectivity; type: functional
[3] = organism: Rattus norvegicus; assay: Maximum level of relaxation of tracheal strips measured as percentage of basal tension; type: functional; conditions: Trachea
Outline: (§2)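 Rat tracheal strips at 10 mN resting force in supplemented Krebs solution, 32.5 °C, equilibrated 2 h with two test contractures; concentration-effect curves, effects as % of basal force (100% relaxation) vs maximum force (0%). pEC50 by linear extrapolation at half-maximal effect; Emax as % of basal tension; mean ± SEM, n = 4–6; paired time controls.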

[4] = organism: Rattus norvegicus; assay: Dilator activity expressed as potency for relaxation of Tracheal strips percontracted with 0.6 uM carbachol; type: functional; outline: as §2
[5] = organism: Rattus norvegicus; assay: Maximum level of relaxation of aortic rings measured as percentage of basal tension.; type: functional; conditions: Aorta; outline: as §1
[6] = target: ATP-binding cassette sub-family C member 9 (Rattus norvegicus) (UniProt Q63563); assay: Binding affinity to the sulfonylurea receptor 2A (SUR2A) in purified membranes of rat-heart myocytes; type: cell membranes
Sequence of ATP-binding cassette sub-family C member 9 (Rattus norvegicus) (Q63563 whole entry): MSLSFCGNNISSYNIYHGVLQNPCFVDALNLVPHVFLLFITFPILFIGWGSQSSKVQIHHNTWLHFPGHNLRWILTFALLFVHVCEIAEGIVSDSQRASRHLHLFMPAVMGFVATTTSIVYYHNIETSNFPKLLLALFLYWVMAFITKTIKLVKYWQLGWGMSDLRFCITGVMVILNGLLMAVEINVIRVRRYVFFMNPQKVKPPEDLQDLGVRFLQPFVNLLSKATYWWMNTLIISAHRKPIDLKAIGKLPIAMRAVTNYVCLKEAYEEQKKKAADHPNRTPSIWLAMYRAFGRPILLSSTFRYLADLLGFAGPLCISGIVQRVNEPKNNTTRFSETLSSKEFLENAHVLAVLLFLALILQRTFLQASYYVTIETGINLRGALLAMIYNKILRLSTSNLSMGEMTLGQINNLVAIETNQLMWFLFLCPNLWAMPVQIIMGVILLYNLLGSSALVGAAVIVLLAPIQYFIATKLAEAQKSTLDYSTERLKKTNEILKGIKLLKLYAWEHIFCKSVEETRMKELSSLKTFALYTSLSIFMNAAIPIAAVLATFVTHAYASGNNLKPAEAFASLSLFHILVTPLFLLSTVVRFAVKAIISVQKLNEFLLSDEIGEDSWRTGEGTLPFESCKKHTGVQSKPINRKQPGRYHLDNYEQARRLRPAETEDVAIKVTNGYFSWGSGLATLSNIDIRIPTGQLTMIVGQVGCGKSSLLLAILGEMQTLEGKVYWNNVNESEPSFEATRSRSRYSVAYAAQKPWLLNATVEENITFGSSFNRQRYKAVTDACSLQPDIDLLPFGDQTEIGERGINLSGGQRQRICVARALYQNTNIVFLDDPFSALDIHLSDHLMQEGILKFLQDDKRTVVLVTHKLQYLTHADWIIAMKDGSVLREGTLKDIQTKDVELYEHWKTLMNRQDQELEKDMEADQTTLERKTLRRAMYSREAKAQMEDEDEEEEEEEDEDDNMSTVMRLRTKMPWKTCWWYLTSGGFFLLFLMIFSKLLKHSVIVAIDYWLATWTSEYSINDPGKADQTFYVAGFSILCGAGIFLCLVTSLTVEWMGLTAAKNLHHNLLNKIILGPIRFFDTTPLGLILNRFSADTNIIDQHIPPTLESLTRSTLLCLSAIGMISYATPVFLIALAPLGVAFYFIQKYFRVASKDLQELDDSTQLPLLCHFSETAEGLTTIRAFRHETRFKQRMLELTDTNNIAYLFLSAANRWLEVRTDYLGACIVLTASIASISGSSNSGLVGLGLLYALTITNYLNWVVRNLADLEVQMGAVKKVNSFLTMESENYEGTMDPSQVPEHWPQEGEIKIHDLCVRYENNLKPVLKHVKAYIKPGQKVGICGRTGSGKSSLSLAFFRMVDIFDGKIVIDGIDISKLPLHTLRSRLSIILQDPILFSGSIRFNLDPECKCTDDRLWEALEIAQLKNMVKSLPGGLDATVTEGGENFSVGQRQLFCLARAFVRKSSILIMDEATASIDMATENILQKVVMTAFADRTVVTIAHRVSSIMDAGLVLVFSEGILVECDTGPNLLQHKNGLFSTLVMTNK

[7] = target: ATP-binding cassette sub-family C member 9 (Rattus norvegicus) (UniProt Q63563); assay: Binding affinity towards Sulfonylurea receptor 2B (SUR2B) in cultured rat aortic smooth muscle cells (SMC)

SMILES	EC50 [1] [nM]	Delta pEC50 [2]	Emax [3] [%]	EC50 [4] [nM]	Emax [5] [%]	pKD [6]	pKD [7]	pKD ([6]; tested as the 2H-labelled form)	pKD ([7]; tested as the 2H-labelled form)
[2H]c1c([2H])c([2H])c(NS(=O)(=O)c2ccc3c(c2)C(n2ccccc2=O)=CC(C)(C)O3)c([2H])c1[2H]	2	0.82	88	13.2	82.5	–	–	–	–
CC1(C)C=C(n2ccccc2=O)c2cc(S(=O)(=O)Nc3ccccc3F)ccc2O1	–	–	–	–	–	7.63	7.96	–	–
CC1(C)C=C(n2ccccc2=O)c2cc(S(=O)(=O)c3ccccc3)ccc2O1	17.4	1.02	88.1	182	79.3	6.86	7.19	–	–
CNS(=O)(=O)c1ccc2c(c1)C(n1ccccc1=O)=CC(C)(C)O2	17.8	0.89	83	138	85.8	7.18	7.26	–	–
CC(C)NS(=O)(=O)c1ccc2c(c1)C(n1ccccc1=O)=CC(C)(C)O2	676	0.46	94.8	1950	76.9	5.18	5.08	–	–
CC1(C)C=C(n2ccccc2=O)c2cc(S(N)(=O)=O)ccc2O1	69.2	0.51	92.1	224	77.5	6.5	6.94	–	–
CC1(C)C=C(n2ccccc2=O)c2cc(S(=O)(=O)Nc3ccccc3Br)ccc2O1	–	–	–	–	–	6.86	7.64	–	–
CCN(CC)S(=O)(=O)c1ccc2c(c1)C(n1ccccc1=O)=CC(C)(C)O2	–	–	–	–	–	6.45	6.94	–	–
CC1(C)C=C(n2ccccc2=O)c2cc(S(=O)(=O)Oc3ccccc3)ccc2O1	2.51	0.72	86.7	13.2	67.9	7.78	8.55	–	–
CC1(C)C=C(n2ccccc2=O)c2cc(S(=O)(=O)NC(=O)NC3CCCCC3)ccc2O1	–	–	–	–	–	5.25	–	–	–
CN(c1ccccc1)S(=O)(=O)c1ccc2c(c1)C(n1ccccc1=O)=CC(C)(C)O2	1.74	0.75	86.5	9.77	64.2	7.69	7.87	–	–
CC1(C)C=C(n2ccccc2=O)c2cc(S(=O)(=O)NC3CCCC3)ccc2O1	–	–	–	–	–	5.85	6.27	–	–
CC1(C)C=C(n2ccccc2=O)c2cc(S(=O)(=O)NC(=O)Nc3ccccc3)ccc2O1	1410	0.85	99.5	10000	90.8	5.5	–	–	–
CC1(C)C=C(n2ccccc2=O)c2cc(S(=O)(=O)F)ccc2O1	4.79	1.3	90.5	93.3	84.4	7.83	8.01	–	–
CC1(C)C=C(n2ccccc2=O)c2cc(S(=O)(=O)NCc3ccccc3)ccc2O1	525	0.4	77.5	1320	71.1	5.28	6	–	–
CC1(C)C=C(n2ccccc2=O)c2cc(S(=O)(=O)NCCO)ccc2O1	110	0.96	87.9	1000	95.5	6.16	6.34	–	–
CC1(C)C=C(n2ccccc2=O)c2cc(S(=O)(=O)Nc3ccc(Br)cc3)ccc2O1	–	–	–	–	–	5.77	6.65	–	–
CC1(C)C=C(n2ccccc2=O)c2cc(S(=O)(=O)Nc3ccc(C#N)cc3)ccc2O1	263	0.72	90.8	1380	84	5.5	6.12	–	–
CC1(C)C=C(n2ccccc2=O)c2cc(S(=O)(=O)N=[N+]=[N-])ccc2O1	16.2	1.1	77.2	204	88.3	7.83	–	–	–
CC1(C)Oc2ccc(S(=O)(=O)c3ccccc3)cc2[C@@H](N2CCCC2=O)[C@@H]1O [RILMAKALIM]	2.4	1.05	78.5	26.9	81.2	7.57	8.15	–	–
CC1(C)C=C(n2ccccc2=O)c2cc(C#N)ccc2O1 [BIMAKALIM]	16.2	0.99	84.2	158	92.3	7.25	7.98	–	–
CC1(C)C=C(n2ccccc2=O)c2cc(S(=O)(=O)N3CCOCC3)ccc2O1	85.1	0.85	85.1	603	75.5	6.44	6.73	–	–
CN(C)S(=O)(=O)c1ccc2c(c1)C(n1ccccc1=O)=CC(C)(C)O2	16.2	0.77	74.1	95.5	78.3	6.91	7.2	–	–
CC1(C)C=C(n2ccccc2=O)c2cc(S(=O)(=O)Nc3ccc([N+](=O)[O-])cc3)ccc2O1	2090	0.69	75.6	10200	82.2	5.35	5.8	–	–
CC1(C)C=C(n2ccccc2=O)c2cc(S(=O)(=O)Nc3ccccc3)ccc2O1	3.09	0.66	84.5	–	63.6	7.83	8.05	7.73	8.13
CCNS(=O)(=O)c1ccc2c(c1)C(n1ccccc1=O)=CC(C)(C)O2	56.2	0.88	87	–	72.4	6.7	7	–	–
COc1ccc(NS(=O)(=O)c2ccc3c(c2)C(n2ccccc2=O)=CC(C)(C)O3)cc1	117	0.62	84.2	490	77.9	6.27	6.61	–	–

— ChEMBL document CHEMBL1135733, “6-Sulfonylchromenes as highly potent K(ATP)-channel openers” (J Med Chem, 2002)
